Measurements of several laboratories.
Lines come from different studies, so protocols differ.
Target: Serine/threonine-protein kinase PAK 2 (PAK2, Homo sapiens, UniProt Q13177)

COc1ncccc1-c1cnn2ccc(N3CCN(C(=O)OC(C)C)CC3)nc12 gave a remaining binding of 100% (binding, competition with immobilised ligand; 1 µM).
Cn1cc(-c2cccc(N3CCc4c(sc5c4CC(C)(C)C5)C3=O)c2CO)cc(Nc2ccncn2)c1=O has an inhibition of 6% (enzyme activity, inhibitor; 1 µM).
With Cn1cncc1[C@](O)(COc1ccc(C#N)cc1-c1ccc(OC(F)(F)F)cc1)c1ccc(C#N)cc1 the remaining binding was 93% (cell-free assay, competition with immobilised ligand; 1 µM).
For Nc1ncc(-c2nc(N3CCOCC3)nc(N3CCOCC3)n2)c(C(F)F)n1, the remaining binding was 58% (binding, competition with immobilised ligand; 10 µM).
Cn1cc(-c2cc(F)cc(N3CCn4c(cc5c4CCCC5)C3=O)c2CO)cc(Nc2ccc(N3CCN(C4COC4)CC3)cn2)c1=O gave an inhibition of 11% (enzyme activity, inhibitor; 0.1 µM).
C#Cc1n[nH]c2c(-c3cn(C(C)c4ccccn4)c(=O)[nH]c3=O)cc(F)cc12 (stereo not drawn) gave an inhibition of -6.9% (enzyme activity, inhibitor; 1 µM).
O=c1[nH]c2ccccc2n1C1CCN(Cc2ccc(-c3[nH]c4cc5ncnc5cc4nc3-c3ccccc3)cc2)CC1 has a remaining signal of 99.2% (cell-free assay; 0.5 µM).
For C#Cc1n[nH]c2c(-c3cn([C@@H](C)c4ccccc4)c(=O)[nH]c3=O)cc(F)cc12, the inhibition was 1.7% (enzyme activity, inhibitor; 0.1 µM).
COc1cc(Nc2ncc(F)c(Nc3ccc4c(n3)NC(=O)C(C)(C)O4)n2)cc(OC)c1OC has an inhibition of 64% (binding, competition with immobilised ligand; 10 µM).
